Data set [1] can be described thus: Induction of cell death in mouse SM1 cells at 0.1 to 25 uM. In kind it is cell-based.
For data set [2], the system named is Mus musculus. The experiment in a line: Antitumor activity against mouse SM1 cells implanted in flank of immunocompetent C57BL/6 mouse assessed as reduction in tumor growth at 25 mg/kg, ip administered 1 week post-implantation measured for 18 days. In kind it is functional, organism-based. The method in brief:
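SM1 cells passaged in vivo mouse to mouse at least five times; 1.0 × 10^6 cells in 100 µL PBS injected subcutaneously into female C57BL/6 mice 4-6 weeks old, 10 per group. Treatment ip 25 mg/kg or 100 µL PBS vehicle, five days a week until control tumors reached maximum size. Tumor volume from calipers as L × W2/2.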

Data set [3] has as its system Mus musculus. The experiment in a line: Antitumor immunity against mouse SM1 cells implanted in flank of immunocompetent C57BL/6 mouse assessed as infiltration of intratumoral CD4+ cells at 25 mg/kg, ip administered 1 week post-implantation by flow cytometry. In kind it is functional, organism-based.
A short description of data set [4]: Mutagenicity in Salmonella typhimurium TA98 assessed as induction of >= 2 fold increase in revertant colonies at 1.5 to 1000 ug/well in presence of S9 fraction by Ames test. In kind it is toxicity, subcellular. To be noted: salmonella enterica subsp. enterica serovar typhimurium. The method in brief:
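Ames test with S. typhimurium TA98 and TA1537, with and without S9 mix. A positive call required a ≥ 2-fold (TA98) or ≥ 3-fold (TA1537) rise in mean revertant colonies over the concurrent negative/solvent control.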
(In the Ames test, an excess of revertant colonies over the control signals mutagenicity.)

The next data set deals with PC-3. The experiment in a line: Induction of cell death in human PC3 cells at 0.1 to 25 uM. Format: cell-based. To be noted: pc-3, 25 µM.
Data set [5] can be described thus: Effect on cell viability in mouse SM1 cells up to 10 uM by ApoTox-Glo triplex assay. In kind it is cell-based. The essentials: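 SM1 cells treated with HDAC inhibitors, with pan-HDACi and assay controls on every plate. ApoTox-Glo triplex readout: viability fluorescence 400Ex/505Em, cytotoxicity fluorescence 485Ex/520Em, then caspase 3/7 reagent read by luminescence for apoptosis.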

In data set [6] the test system is Mus musculus. The experiment in a line: Antitumor immunity against mouse SM1 cells implanted in flank of immunocompetent C57BL/6 mouse assessed as increase in ratio of M1/M2 macrophages at 25 mg/kg, ip administered 1 week post-implantation by flow cytometry. Format: functional, organism-based. (In general: A flow cytometer gives signals particle by particle.)
Data set [7] concerns the target T1, Protein deacetylase HDAC6 (Mus musculus) (UniProt Q9Z2V5).
T1 sequence (whole entry): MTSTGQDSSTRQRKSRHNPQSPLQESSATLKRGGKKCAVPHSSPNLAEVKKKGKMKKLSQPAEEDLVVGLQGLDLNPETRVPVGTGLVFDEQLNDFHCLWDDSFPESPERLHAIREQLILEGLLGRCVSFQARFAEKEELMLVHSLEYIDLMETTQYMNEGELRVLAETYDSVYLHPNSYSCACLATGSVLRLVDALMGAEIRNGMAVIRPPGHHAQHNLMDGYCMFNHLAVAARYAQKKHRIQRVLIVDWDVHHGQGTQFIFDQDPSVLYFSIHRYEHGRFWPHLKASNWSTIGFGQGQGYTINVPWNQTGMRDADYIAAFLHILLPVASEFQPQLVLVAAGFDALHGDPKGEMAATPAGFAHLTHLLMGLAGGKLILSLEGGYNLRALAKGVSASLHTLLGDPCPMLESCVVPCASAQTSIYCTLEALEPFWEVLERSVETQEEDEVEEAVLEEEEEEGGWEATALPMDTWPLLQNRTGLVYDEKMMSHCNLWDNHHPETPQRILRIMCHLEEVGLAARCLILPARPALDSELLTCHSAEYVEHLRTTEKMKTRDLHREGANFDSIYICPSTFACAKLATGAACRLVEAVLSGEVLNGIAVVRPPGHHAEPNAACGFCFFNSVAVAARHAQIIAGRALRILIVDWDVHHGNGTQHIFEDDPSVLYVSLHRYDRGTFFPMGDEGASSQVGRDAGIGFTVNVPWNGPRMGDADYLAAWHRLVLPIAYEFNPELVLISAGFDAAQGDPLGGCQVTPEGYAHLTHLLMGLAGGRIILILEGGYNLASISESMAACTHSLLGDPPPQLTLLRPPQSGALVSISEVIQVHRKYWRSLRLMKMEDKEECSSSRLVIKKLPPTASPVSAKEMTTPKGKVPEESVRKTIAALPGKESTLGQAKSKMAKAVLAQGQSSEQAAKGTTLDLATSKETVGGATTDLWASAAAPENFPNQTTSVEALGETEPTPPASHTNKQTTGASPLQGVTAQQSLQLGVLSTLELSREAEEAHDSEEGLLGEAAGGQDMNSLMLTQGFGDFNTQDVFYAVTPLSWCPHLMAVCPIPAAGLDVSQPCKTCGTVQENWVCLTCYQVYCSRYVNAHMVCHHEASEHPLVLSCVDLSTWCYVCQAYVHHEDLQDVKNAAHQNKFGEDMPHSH
The experiment in a line: Inhibition of HDAC6 in mouse SM1 cells assessed as effect on acetylated histone H3 level at 5 uM after 24 hrs by Western blot analysis. Format: cell-based. In general terms: In western blotting, separated proteins are transferred to a membrane and probed.

In data set [8] the target is T1, Protein deacetylase HDAC6 (Mus musculus). The experiment in a line: Inhibition of HDAC6 in mouse SM1 cells assessed as reduction in IL-6 stimulated STAT3 phosphorylation at Y705 residue at 5 uM pretreated for 1 hr followed by IL-6 stimulation for overnight by western blot analysis. In kind it is cell-based. The method in brief:
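SM1 cells pretreated with 5 µM compound, then IL-6 overnight. Lysed in RIPA buffer with protease and phosphatase inhibitors, sonicated, protein quantified by BCA. Immunoblot for PD-L1 and STAT3 Y705 phosphorylation.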

Data set [9] can be described thus: Half life in mouse liver microsomes in presence of NADPH. Format: ADME, Microsome. The essentials:
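Liver microsomal stability in mouse and human microsomes with NADPH; half-life in minutes.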

The half-life is the time needed for the level to fall by half in the phase considered.

Structures are written as SMILES. The source made the active and inactive calls.

As for `O=C(NCCc1cc(C(=O)NO)no1)c1ccc(Cl)c(Cl)c1`, the Activity entry (in [1]; in data set [4]; in the data set with PC-3; in [5]) was “Non-Toxic” throughout. Further, the inhibition result (in the data set on Mus musculus [2]; in [8]) was “Active” in each case. For the same molecule, the result in the data set with Mus musculus [3] was inactive. In addition, the result in the data set on Mus musculus [6] was Active. For the same molecule, the inhibition result in data set [7] is “inactive”. Moreover, the half-life in data set [9] turned out to be 37 min.

The values are drawn from ChEMBL document CHEMBL4354804, “Discovery of a New Isoxazole-3-hydroxamate-Based Histone Deacetylase 6 Inhibitor SS-208 with Antitumor Activity in Syngeneic Melanoma Mouse Models” (J Med Chem, 2019).
